The list is not random: actives were taken first. Their share in the collection is about 3.3%.
Arrestin-AP2 inh – inhibitors of human beta-arrestin and AP2 interaction. FITC-arrestin peptide / GST-AP2 beads, flow cytometry; AP2 beta2 appendage carries R879A mutation. inhibition, % at 10 µM. 340,000 tested, 0.31% active. AID 504490;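 active means inhibition above a set limit, near 3 SD of compounds lacking own fluorescence, cut at about 54% in these data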;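 further: plate controls were DMSO wells for no effect and 5 µM unlabelled arrestin peptide for full effect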
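System: GST-AP2 R879A glutathione beads. Medium: PBS with 0.05% Tween 20 and 0.1% BSA. Also added: FITC-arrestin peptide, 50 nM. Incubation: 12 min plus 1 h, RT. Measured by: high-throughput flow cytometry of beads, ex 488, em 535 nm. Evaluation: percent drop in bead-associated FITC signal.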
Granule exo inh – lytic granule exocytosis inhibition; TALL-104 LAMP-1 surface exposure, flow cytometry; cells stimulated with thapsigargin and PMA; inhibition, % at 10 µM; 360,000 tested, 0.66% active; AID 651702;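 active means inhibition above about 55%, limit read from the data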
ATG4B inh – inhibitors of human ATG4B cysteine protease. Q9Y4P1. ATG4B cleavage of LC3-PLA2, NBD-HPC fluorescence, 1 h. inhibition, % at 8.33 µM. 340,000 tested, 0.51% active. AID 504462; in the data active means inhibition above about 40%
CendR NRP1 mod – NRP-1/CendR interaction modulation. O14786. 360,000 tested, 0.85% active. FAM-RPARPAR peptide binding to NRP-1, fluorescence polarization. inhibition, % at 25 µM. AID 602438;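 active means inhibition or corrected inhibition above about 18%, plus a signal ratio from 0.5 to 1.5, limit read from the data, passing the limit was not always enough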
Myeloid diff MLP – myeloid differentiation induction; calls only at 10 µM; AID 624256; ER-HoxA9 myeloid progenitors, lysozyme-GFP differentiation, flow cytometry; 360,000 tested, 1% active;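 active means normalized GFP-positive differentiation at or above the plate's own cutoff, the solvent-only control mean plus 3 SD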;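 further: cells exposed to compound for four days before flow analysis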
ABCB6 inh MLPCN – human ABCB6 transporter inhibition. Q9NP58. K562-ABCB6 porphyrin accumulation, flow cytometry, 1 h; active compounds read low. fluorescence ratio to DMSO, % at 10 µM. 360,000 tested, 0.19% active. AID 602162;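 active means fluorescence ratio to DMSO below 75%, the collection mean minus 3 SD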;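 further: signal is porphyrin accumulated inside mitochondria; 100% equals median channel fluorescence of DMSO control wells; lower ratio means ABCB6 inhibition with less porphyrin fluorescence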
Target sequence (Q9NP58 whole entry, looked up): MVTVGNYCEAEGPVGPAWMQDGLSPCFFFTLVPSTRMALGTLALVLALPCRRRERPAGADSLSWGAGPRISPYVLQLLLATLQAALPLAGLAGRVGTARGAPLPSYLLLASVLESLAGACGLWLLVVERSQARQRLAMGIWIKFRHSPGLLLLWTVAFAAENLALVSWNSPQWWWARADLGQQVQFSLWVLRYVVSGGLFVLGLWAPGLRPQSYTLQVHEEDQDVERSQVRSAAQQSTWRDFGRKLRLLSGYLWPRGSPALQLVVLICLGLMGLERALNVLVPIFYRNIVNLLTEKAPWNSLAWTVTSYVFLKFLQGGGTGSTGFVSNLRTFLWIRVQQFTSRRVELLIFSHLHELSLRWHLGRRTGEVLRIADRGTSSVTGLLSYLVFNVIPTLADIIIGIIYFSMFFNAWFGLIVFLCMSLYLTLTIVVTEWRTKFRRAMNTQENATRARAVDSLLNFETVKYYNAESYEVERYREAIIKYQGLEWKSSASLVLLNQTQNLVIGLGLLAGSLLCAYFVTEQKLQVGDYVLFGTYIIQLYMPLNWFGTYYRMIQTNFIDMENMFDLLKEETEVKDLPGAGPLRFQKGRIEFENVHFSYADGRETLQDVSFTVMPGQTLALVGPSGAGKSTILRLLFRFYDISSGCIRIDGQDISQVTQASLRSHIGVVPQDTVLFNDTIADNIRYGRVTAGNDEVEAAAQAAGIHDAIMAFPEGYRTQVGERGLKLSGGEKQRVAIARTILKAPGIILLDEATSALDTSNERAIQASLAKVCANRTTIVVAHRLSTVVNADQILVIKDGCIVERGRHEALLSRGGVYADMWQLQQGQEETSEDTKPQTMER
* = called active by the depositor; i = inactive; ? = inconclusive; . = not tested or not shown; + = active, no number.

SMILES	Arrestin-AP2 inh	Granule exo inh	ATG4B inh	CendR NRP1 mod	Myeloid diff MLP	ABCB6 inh MLPCN
CCOC(=O)c1sc(Nc2ccc(Br)cc2)nc1C	-12.3	3.9	-11.2	-2.5	i	96.0
COc1ccc(N2CCN(CC(=O)c3ccc(O)cc3O)CC2)cc1	-5.0	0.3	1.0	2.9	i	105.0
CCOC(=O)c1cc(NC(=O)CCC(=O)O)ccc1N1CCCCC1	18.6	2.4	-1.6	7.8	i	96.0
CCOc1ccc(NC(=S)N(CCc2c(C)[nH]c3ccc(C)cc23)Cc2ccncc2)cc1	-2.5	-0.9	-6.1	-2.6	+	97.0
Cc1cc(NC(=O)CCC(=O)N(Cc2cccs2)C(C)(C)C(=O)NC2CCCCC2)no1	18.0	-5.1	-12.5	19.6*	i	95.0
CC1Cc2ccccc2N1C(=O)CSc1nnc2c(n1)[nH]c1ccc(F)cc12 (stereo unspecified)	4.1	-0.3	-12.8	22.3*	i	94.0
Cc1ccc(-n2[nH]c(C)c(C=Nc3ccc4[nH]c(=O)[nH]c4c3)c2=O)cc1	-3.0	0.5	-24.9	30.5*	i	101.0
COc1cc(OC)c(CN2CCCN(C)CC2)cc1Br	4.1	-3.1	-0.5	0.6	i	97.0
CC(NC(=O)Nc1ccccc1O)(C(F)(F)F)C(F)(F)F	13.0	1.1	-6.2	-24.1	+	103.0
C[C@H]1CN([C@@H](C)CO)C(=O)Cc2cc(NC(=O)Cn3cnnn3)ccc2O[C@H]1CN(C)Cc1ccncc1	-9.7	2.5	-3.0	-0.2	i	103.0
Cc1ccc(-n2nc3c(N4CCC(C(=O)NCc5ccc(C)o5)CC4)nnc(C)c3c2C)cc1	4.3	2.0	31.7	-47.8	i	107.0
O=C1NC(C(=O)O)=CC(c2cccc(Cl)c2Cl)N1 (stereo unspecified)	2.4	14.2	-4.2	-12.8	i	97.0
CN(CC(=O)Nc1ccc(Cl)c(Cl)c1)Cc1nnc(-c2ccc(F)cc2)o1	-14.3	-4.6	0.3	-4.0	i	100.0
Cc1nc(NC(=O)c2cccnc2Cl)sc1C	-0.6	-3.6	-9.7	-10.9	i	104.0
Cc1cc(C)n2c(NCc3ccccc3)c(-c3cc4ccccc4o3)nc2n1	.	5.1	.	-119.5	+	922.0
Cc1ccc(CCNC(=O)C2CC(=O)N(C3CCCCC3)C2)cc1 (stereo unspecified)	-3.7	4.9	-2.2	-3.7	i	99.0
O=C(N/N=C/c1ccc2c(c1)OCO2)C(=O)Nc1cccc(Cl)c1	26.8	-3.8	2.7	10.2	i	103.0
c1ccc(-c2csc(Nc3ccc4c(c3)OCO4)n2)cc1	.	-0.9	.	24.5*	i	98.0
O=C(Cn1nnc2ccccc21)c1ccc(Cl)cc1	5.8	2.5	-2.9	-1.5	i	103.0
CC(=O)Nc1ccc(NS(=O)(=O)c2ccc3[nH]c(=O)[nH]c3c2)cc1	5.5	0.4	-2.2	-3.3	+	102.0
COc1ccc(NC(=O)C2Cc3ccccc3CN2C(=O)c2ccccc2)cn1 (stereo unspecified)	-3.0	0.5	-6.5	25.1*	i	91.0
COc1ccc(-c2nc(CS(=O)(=O)CC(=O)NCc3ccccc3OC)c(C)o2)cc1	17.2	17.3	4.7	3.0	i	103.0
Cc1ccc(CN2CCN(Cc3cccn3-c3ccccn3)CC2CCO)o1 (stereo unspecified)	-2.2	2.2	-5.7	5.0	i	90.0
Cc1cc(/C=N/n2cnnc2)c(C)n1-c1ccc(OCc2ccc(F)cc2)cc1	8.3	1.8	19.4	0.8	+	95.0
N#CC(C#N)=C1C=CC=CN1/C(=C\c1ccco1)C(=O)c1ccc(Br)cc1	-6.8	85.5*	2.5	-0.3	?	92.0
SMILES	Arrestin-AP2 inh	Granule exo inh	ATG4B inh	CendR NRP1 mod	Myeloid diff MLP	ABCB6 inh MLPCN
Cc1ccc(NC(=O)CCc2nnc3ccc(NCc4ccco4)nn23)cc1F	-3.1	-3.5	0.5	2.6	+	104.0
COc1ccccc1NC(=S)NCc1ccccc1Cl	-11.6	0.3	5.1	-7.9	i	95.0
CCOc1ccc(CCN2C(=S)N([C@@H](Cc3ccc(O)cc3)CN3CCC[C@@H]3CN3C(=S)NC[C@@H]3CC(C)C)C[C@@H]2Cc2ccc(O)cc2)cc1	.	55.4	.	15.2	+	98.0
CO/N=C\CC(=O)Nc1ccc(Cl)cc1Cl	-12.4	0.8	-3.0	7.0	+	101.0
CC(C)NC(=O)c1ccc2c(=O)n(C3CCCC3)c(=S)[nH]c2c1	6.1	-6.7	-11.1	-14.2	i	101.0
O=C(O)c1ccccc1NC(=O)c1ccccc1Nc1ccccc1	28.0	-2.3	28.9	-17.4	+	200.0
O=c1cc[nH]c2ccc([N+](=O)[O-])cc12	3.9	-2.4	-6.5	33.8*	i	98.0
CCc1ccc(NC(=O)N(Cc2ccco2)C(C)c2cccs2)cc1 (stereo unspecified)	11.2	-4.0	10.5	31.6*	i	97.0
Cc1cc(C)n2c(SCC(=O)Nc3cccc(S(N)(=O)=O)c3)nnc2n1	8.3	1.8	-8.4	24.2*	i	97.0
Cc1cc(/C=N\NC(=O)CC(=O)NC2CCCCC2)c(C)n1-c1cccc(Cl)c1Cl	20.9	1.0	-4.6	-1.4	i	101.0
O=C(CN1C(=O)c2cccc3cccc(c23)C1=O)N1CCCCCC1	36.3	-3.4	-10.5	-11.2	i	63.0*
FC(F)Sc1ccc(NC(=S)NC(c2ccccc2)c2ccccc2)cc1	1.4	8.8	-3.0	-0.7	i	98.0
Cc1ccc(C2=NC(C)(C)N=C2SCC(=O)Nc2ccc(Cl)cc2)cc1	13.5	-0.2	-10.0	-5.6	i	66.0*
Cc1cc(C)cc(OCC(=O)NN2Cc3ccccc3C2=N)c1	6.6	-0.7	-10.2	-7.2	i	98.0
CN(C)c1ccc(C(CNC(=O)c2cccs2)N(C)C)cc1 (stereo unspecified)	6.5	-0.5	2.6	4.9	i	105.0
COc1cccc(/C=N/NC(=S)NCCc2ccccc2)c1	20.2	57.5*	-5.4	3.4	i	98.0
Cc1cc(C)c(/C=N/NC(=O)c2nnn(-c3nonc3N)c2CN2CCC(C)CC2)c(C)c1	1.6	81.9*	-12.6	16.4	i	100.0
O=C(O)c1ccc(N=N/C(=N\Nc2ccc(C(=O)O)cc2)c2ccccc2)cc1	1.4	-2.4	6.8	34.5*	i	90.0
CCCN1CCc2c(sc3nc(SCC)n(-c4ccccc4)c(=O)c23)C1	7.5	10.6	-2.9	-30.1	+	94.0
O=C(Nc1sc2c(c1C(=O)O)CCCC2)c1cccs1	4.2	1.1	-5.6	-15.7	i	101.0
